Key:
[1] = Inhibition of Trypanosoma cruzi trans-sialidase containing catalytic domain (N58F, R200K) and lectin-like domain (S495 K, V496G, E520K, D593G, I597D, H599R) mutation expressed in Escherichia coli JM109 assessed as MuNANA substrate hydrolysis in presence of 0.1% Triton X-100 by discontinuous fluorimetric assay
How it was run: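 Recombinant TcTS lacking the C-terminal SAPA repeat, His-tagged (pTrcHisA) and purified by cation exchange, Ni affinity and gel filtration. Conditions: 8 ng/ml enzyme, 50 µM MuNANA, 50 mM Tris-HCl pH 7.5, 0.1% Triton X-100, 10% DMSO, 25 °C for 30 min. Stopped with 0.2 M Na2CO3 pH 10. Released Mu read at ex 355/em 460 nm in two or three replicates, corrected for compound fluorescence interference.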

[2] = biological target: Sialidase-2 (Homo sapiens, UniProt Q9Y3R4); experiment: Inhibition of human Neu2 assessed as MuNANA substrate hydrolysis in presence of 0.1% Triton X-100 by discontinuous fluorimetric assay
How it was run: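 Recombinant human Neu2 expressed from pET15b in E. coli BL21(DE3) and purified on DEAE and His-Trap columns. Reactions were quenched with 0.2 M Na2CO3 (pH 10), and released 4-methylumbelliferone was read at ex 355/em 460 nm. Runs were in duplicate or triplicate, corrected for compound fluorescence interference.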

[3] = Selectivity for Trypanosoma cruzi trans-sialidase mutant over human Neu2
[4] = Noncompetitive inhibition of Trypanosoma cruzi trans-sialidase containing catalytic domain (N58F, R200K) and lectin-like domain (S495 K, V496G, E520K, D593G, I597D, H599R) mutation expressed in Escherichia coli JM109 by discontinuous fluorimetric assay using Lineweaver-Burke plot
How it was run: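 Same MuNANA hydrolysis assay with purified recombinant TcTS at 25 °C in Tris-HCl pH 7.5. MuNANA was varied over 25–200 µM against several inhibitor concentrations, in triplicate. The inhibition mode was assigned by best fit, and Ki for noncompetitive inhibition was taken from the Lineweaver–Burk double-reciprocal plot.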

[5] = test system: Trypanosoma cruzi; experiment: Antiparasitic effect against Trypanosoma cruzi assessed as induction of parasite lysis; format: functional, organism-based

Sialidase-2, sequence (Q9Y3R4 whole entry): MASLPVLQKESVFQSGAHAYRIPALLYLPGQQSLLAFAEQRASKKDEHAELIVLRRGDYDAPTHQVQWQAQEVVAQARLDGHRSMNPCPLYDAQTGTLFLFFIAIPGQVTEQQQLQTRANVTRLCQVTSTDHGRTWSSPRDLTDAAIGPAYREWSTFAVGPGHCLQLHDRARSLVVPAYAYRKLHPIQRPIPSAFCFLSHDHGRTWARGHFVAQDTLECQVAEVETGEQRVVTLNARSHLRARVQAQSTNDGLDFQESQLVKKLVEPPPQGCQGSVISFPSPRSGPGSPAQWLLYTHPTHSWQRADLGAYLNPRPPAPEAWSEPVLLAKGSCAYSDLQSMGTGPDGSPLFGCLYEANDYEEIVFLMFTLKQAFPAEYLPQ

SMILES | IC50 [1] | IC50 [2] | Ratio IC50 [3] | Ki [4] | IC50 [5]
O=c1c(-c2ccc(O)cc2)coc2cc(O)cc(O)c12 [GENISTEIN] | 230 µM | 380 µM | 1.7 |  | 
O=c1c(O)c(-c2ccc(O)c(O)c2)oc2cc(O)cc(O)c12 [QUERCETIN] | 58 µM | 160 µM | 2.8 |  | 
O=c1cc(-c2ccc(O)cc2)oc2cc(O)ccc12 | > 1000 µM | 470 µM | < 0.5 |  | 
Cc1cc(O)c2c(c1)C(=O)c1cc(O)cc(O)c1C2=O [EMODIN] | 110 µM | 760 µM | 6.9 |  | 
O=C(O)c1ccc2c(c1)C(=O)c1ccccc1C2=O | 430 µM | 800 µM | 1.9 |  | 
O=c1cc(-c2ccccc2)oc2cc(O)c(O)c(O)c12 [BAICALEIN] | 100 µM | 130 µM | 1.3 |  | 
O=C1c2cccc(O)c2C(=O)c2c(O)cccc21 [DANTHRON] | 710 µM | > 1000 µM | > 1.4 |  | 
O=c1c(O)c(-c2ccc(O)cc2)oc2cc(O)cc(O)c12 [KAEMPFEROL] | 110 µM | 230 µM | 2.1 |  | 
COc1ccc(-c2cc(=O)c3c(O)cc(O)cc3o2)cc1 [ACACETIN] | > 1000 µM | > 1000 µM |  |  | 
O=C(O)c1cc(O)c2c(c1)C(=O)c1cccc(O)c1C2=O [RHEIN] | 14 µM | 130 µM | 9.3 |  | 
O=c1cc(-c2ccc(O)cc2)oc2cccc(O)c12 | > 1000 µM | > 1000 µM |  |  | 
O=c1c(O)c(-c2cc(O)c(O)c(O)c2)oc2cc(O)cc(O)c12 [MYRICETIN] | 17 µM | 150 µM | 8.8 |  | 
O=c1cc(-c2ccc(O)c(O)c2)oc2cc(O)cc(O)c12 [LUTEOLIN] | 22 µM | 130 µM | 5.9 |  | 
O=c1cc(-c2cc(O)c(O)c(O)c2)oc2cc(O)cc(O)c12 [TRICETIN] | 39 µM | 130 µM | 3.3 |  | 
O=C(O)c1cc(O)c2c(c1)C(=O)c1cc(O)c(Cl)c(O)c1C2=O | 0.58 µM | > 100 µM | > 170 | 0.89 µM | 
COc1cc(O)c2c(c1)O[C@H](c1ccc(O)cc1)CC2=O [SAKURANETIN] | > 1000 µM | 890 µM | < 0.9 |  | 
O=c1cc(-c2ccccc2)oc2cc(O)cc(O)c12 [CHRYSIN] | 340 µM | 890 µM | 2.6 |  | 
O=c1cc(-c2ccc(O)cc2)oc2cc(O)c(O)c(O)c12 [SCUTELLAREIN] | 50 µM | 55 µM | 1.1 |  | 
O=c1cc(-c2ccc(O)cc2)oc2cc(O)cc(O)c12 [APIGENIN] | 78 µM | 570 µM | 7.3 | 60 µM | 680 µM
O=c1cc(-c2ccccc2O)oc2cc(O)cc(O)c12 | 360 µM | 70 µM | 0.2 |  | 
COc1cc(O)c2c(=O)cc(-c3ccc(O)cc3)oc2c1 [GENKWANIN] | 140 µM | > 1000 µM |  |  | 
O=c1cc(-c2ccccc2)oc2cccc(O)c12 [5-HYDROXYFLAVONE] | > 1000 µM | > 1000 µM |  |  | 
Oc1cc(O)c2c(c1)O[C@@H](c1ccc(O)c(O)c1)[C@H](O)C2 [(-)-CATECHIN] | > 1000 µM | > 1000 µM |  |  | 
